Experimental data: ChEMBL document CHEMBL2016559, “Synthesis and cytotoxic activity evaluation of dihydrocucurbitacin B and cucurbitacin B derivatives” (Bioorg Med Chem, 2012)

Key:
A549 [1] = test: Cytotoxicity against human A549 cells after 72 hrs by MTT assay; type: functional, cell-based; conditions: A549, 72 h
Summary of the method: (§1)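 A549 human NSCLC cells kept in MEM with 10% FBS, penicillin/streptomycin and amphotericin B at 37 °C under humidified 5% CO2. Seeded at 1x10⁴ cells/well and left 24 h, then exposed to a range of concentrations for 48 h or 72 h at 37 °C. MTT (1 mg/mL) added for 4 h, formazan dissolved in DMSO, absorbance read at 540 nm. IC50 taken against untreated controls by log(compound) vs normalized response (variable slope) fit, with 95% CI.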

A549 [2] = test: Ratio of IC50 for human A549 cells after 48 hrs to IC50 for human A549 cells after 72 hrs; type: functional
Summary of the method: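 Ratio of the 48 h to the 72 h IC50 in A549 cells. Both IC50s come from the MTT assay (1x10⁴ cells/well, 24 h attachment, then 48 h or 72 h compound exposure). Each was fitted by log(compound) vs normalized response nonlinear regression (variable slope), relative to untreated controls.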

A549 [3] = test: Cytotoxicity against human A549 cells after 48 hrs by MTT assay; type: functional, cell-based; conditions: A549, 48 h; summary of the method: as §1

Compound: CC(=O)OC(C)(C)CCC(=O)[C@](C)(O)[C@H]1C(=O)C[C@@]2(C)[C@@H]3CC=C4[C@@H](C[C@H](O)C(=O)C4(C)C)[C@]3(C)C(=O)C[C@]12C
- IC50 (A549 [1]): 26.5 µM
- Ratio IC50 (A549 [2]): 2.1
- IC50 (A549 [3]): 54.4 µM

Compound: CC(=O)OC(C)(C)CCC(=O)[C@](C)(O)[C@H]1C(=O)C[C@@]2(C)[C@@H]3CC=C4[C@@H](C=C(O)C(=O)C4(C)C)[C@]3(C)C(=O)C[C@]12C
- IC50 (A549 [1]): > 100 µM
- IC50 (A549 [3]): > 100 µM

Compound: CC(=O)O[C@H]1C[C@@H]2C(=CC[C@@H]3[C@@]2(C)C(=O)C[C@]2(C)[C@@H]([C@@](C)(O)C(=O)CCC(C)(C)OC(C)=O)[C@H](OC(C)=O)C[C@@]32C)C(C)(C)C1=O
- IC50 (A549 [1]): 72.5 µM
- IC50 (A549 [3]): > 100 µM

Compound: CC(=O)OC(C)(C)CCC(=O)[C@](C)(O)[C@H]1[C@H](OC(=O)CCC(=O)O)C[C@@]2(C)[C@@H]3CC=C4[C@@H](C[C@H](OC(=O)CCC(=O)O)C(=O)C4(C)C)[C@]3(C)C(=O)C[C@]12C
- IC50 (A549 [1]): > 100 µM
- IC50 (A549 [3]): > 100 µM

Compound: CC(=O)O[C@H]1C[C@@H]2C(=CC[C@@H]3[C@@]2(C)C(=O)C[C@]2(C)[C@@H]([C@@](C)(O)C(=O)/C=C/C(C)(C)OC(C)=O)[C@H](OC(C)=O)C[C@@]32C)C(C)(C)C1=O
- IC50 (A549 [1]): 2.64 µM
- Ratio IC50 (A549 [2]): 5.5
- IC50 (A549 [3]): 14.7 µM

Compound: CC(=O)OC(C)(C)CCC(=O)[C@](C)(O)[C@H]1[C@H](O)C[C@@]2(C)[C@@H]3CC=C4[C@@H](C[C@H](OC(=O)c5ccccc5)C(=O)C4(C)C)[C@]3(C)C(=O)C[C@]12C
- IC50 (A549 [1]): > 100 µM
- IC50 (A549 [3]): > 100 µM

Compound: CC(=O)OC(C)(C)CCC(=O)[C@](C)(O)[C@H]1[C@H](OC(=O)c2ccccc2)C[C@@]2(C)[C@@H]3CC=C4[C@@H](C[C@H](OC(=O)c5ccccc5)C(=O)C4(C)C)[C@]3(C)C(=O)C[C@]12C
- IC50 (A549 [1]): > 100 µM
- IC50 (A549 [3]): > 100 µM

Compound: CC(=O)OC(C)(C)CCC(=O)[C@](C)(O)[C@H]1[C@H](OC(=O)n2ccnc2)C[C@@]2(C)[C@@H]3CC=C4[C@@H](C[C@H](OC(=O)n5ccnc5)C(=O)C4(C)C)[C@]3(C)C(=O)C[C@]12C
- IC50 (A549 [1]): > 100 µM
- IC50 (A549 [3]): > 100 µM

Compound: CC(=O)O[C@@H]1C[C@@]2(C)[C@@H]3CC=C4[C@@H](C[C@H](Sc5ccccc5)C(=O)C4(C)C)[C@]3(C)C(=O)C[C@]2(C)[C@H]1[C@@](C)(O)C(=O)CCC(C)(C)OC(C)=O
- IC50 (A549 [1]): > 100 µM
- IC50 (A549 [3]): > 100 µM

Compound: CC(=O)O[C@@H]1C[C@@]2(C)[C@@H]3CC=C4[C@@H](C[C@H](SC(C)=O)C(=O)C4(C)C)[C@]3(C)C(=O)C[C@]2(C)[C@H]1[C@@](C)(O)C(=O)CCC(C)(C)OC(C)=O
- IC50 (A549 [1]): > 100 µM
- IC50 (A549 [3]): > 100 µM

Compound: CC(=O)OC(C)(C)CCC(=O)[C@](C)(O)[C@H]1[C@H](O)C[C@@]2(C)[C@@H]3CC=C4[C@@H](Cc5sc(N)nc5C4(C)C)[C@]3(C)C(=O)C[C@]12C
- IC50 (A549 [1]): > 100 µM
- IC50 (A549 [3]): > 100 µM

Compound: CC(=O)OC(C)(C)/C=C/C(=O)[C@](C)(O)[C@H]1[C@H](O)C[C@@]2(C)[C@@H]3CC=C4[C@@H](Cc5sc(N)nc5C4(C)C)[C@]3(C)C(=O)C[C@]12C
- IC50 (A549 [1]): 11.5 µM
- Ratio IC50 (A549 [2]): 2.5
- IC50 (A549 [3]): 28.8 µM

Compound: CC(=O)OC(C)(C)CCC(=O)[C@](C)(O)[C@H]1[C@H](O)C[C@@]2(C)[C@@H]3CC=C4[C@@H](C[C@H](Br)C(=O)C4(C)C)[C@]3(C)C(=O)C[C@]12C
- IC50 (A549 [1]): 29.1 µM
- Ratio IC50 (A549 [2]): 1.2
- IC50 (A549 [3]): 34.9 µM

Compound: CC(=O)OC(C)(C)/C=C/C(=O)[C@](C)(O)[C@H]1[C@H](O)C[C@@]2(C)[C@@H]3CC=C4[C@@H](C[C@H](Br)C(=O)C4(C)C)[C@]3(C)C(=O)C[C@]12C
- IC50 (A549 [1]): 0.12 µM
- Ratio IC50 (A549 [2]): 11.1
- IC50 (A549 [3]): 1.33 µM

Compound: CC(=O)OC(C)(C)CCC(=O)[C@](C)(O)[C@H]1[C@H](O)C[C@@]2(C)[C@@H]3CC=C4[C@@H](C=C(N)C(=O)C4(C)C)[C@]3(C)C(=O)C[C@]12C
- IC50 (A549 [1]): > 100 µM
- IC50 (A549 [3]): > 100 µM

Compound: CC(=O)O[C@@H]1C[C@@]2(C)[C@@H]3CC=C4[C@@H](C=C(N)C(=O)C4(C)C)[C@]3(C)C(=O)C[C@]2(C)[C@H]1[C@@](C)(O)C(=O)CCC(C)(C)OC(C)=O
- IC50 (A549 [1]): 55.2 µM
- IC50 (A549 [3]): > 100 µM

Compound: CC(=O)OC(C)(C)/C=C/C(=O)[C@](C)(O)[C@H]1[C@H](O)C[C@@]2(C)[C@@H]3CC=C4[C@@H](C=C(N)C(=O)C4(C)C)[C@]3(C)C(=O)C[C@]12C
- IC50 (A549 [1]): 0.12 µM
- Ratio IC50 (A549 [2]): 3.5
- IC50 (A549 [3]): 0.42 µM

Compound: CC(=O)OC(C)(C)CCC(=O)[C@](C)(O)[C@H]1[C@H](OC(=S)n2ccnc2)C[C@@]2(C)[C@@H]3CC=C4[C@@H](C[C@H](OC(=S)n5ccnc5)C(=O)C4(C)C)[C@]3(C)C(=O)C[C@]12C
- IC50 (A549 [1]): 6.9 µM
- Ratio IC50 (A549 [2]): 2.1
- IC50 (A549 [3]): 14.7 µM

Compound: CC(=O)OC(C)(C)CCC(=O)[C@](C)(O)[C@H]1[C@H](O)C[C@@]2(C)[C@@H]3CC=C4[C@@H](CCC(=O)C4(C)C)[C@]3(C)C(=O)C[C@]12C
- IC50 (A549 [1]): 66.7 µM
- IC50 (A549 [3]): > 100 µM

Compound: CC(=O)OC(C)(C)CCC(=O)[C@](C)(O)[C@H]1CC[C@@]2(C)[C@@H]3CC=C4[C@@H](CCC(=O)C4(C)C)[C@]3(C)C(=O)C[C@]12C
- IC50 (A549 [1]): 11.5 µM
- IC50 (A549 [3]): > 100 µM

Compound: CC(=O)[C@H]1[C@H](OC(=O)c2ccccc2)C[C@@]2(C)[C@@H]3CC=C4[C@@H](C[C@H](OC(=O)c5ccccc5)[C@@H](O)C4(C)C)[C@]3(C)C(=O)C[C@]12C
- IC50 (A549 [1]): > 100 µM
- IC50 (A549 [3]): > 100 µM

Compound: CC(=O)[C@H]1[C@H](O)C[C@@]2(C)[C@@H]3CC=C4[C@@H](C=C(O)C(=O)C4(C)C)[C@]3(C)C(=O)C[C@]12C
- IC50 (A549 [1]): > 100 µM
- IC50 (A549 [3]): > 100 µM

Compound: CC(=O)OC(C)(C)/C=C/[C@H](O)[C@](C)(O)[C@H]1[C@H](O)C[C@@]2(C)[C@@H]3CC=C4[C@@H](C[C@H](O)[C@@H](O)C4(C)C)[C@]3(C)C(=O)C[C@]12C
- IC50 (A549 [1]): > 100 µM
- IC50 (A549 [3]): > 100 µM

Compound: CC(=O)O[C@H]1C[C@@H]2C(=CC[C@@H]3[C@@]2(C)C(=O)C[C@]2(C)[C@@H]([C@@](C)(OC(=O)C(F)(F)F)C(=O)CCC(C)(C)OC(C)=O)[C@H](OC(C)=O)C[C@@]32C)C(C)(C)C1=O
- IC50 (A549 [1]): > 100 µM
- IC50 (A549 [3]): > 100 µM

Compound: CC(=O)O[C@H]1C[C@@H]2C(=CC[C@@H]3[C@@]2(C)C(=O)C[C@]2(C)[C@@H]([C@@](C)(O)C(=O)CC=C(C)C)[C@H](OC(C)=O)C[C@@]32C)C(C)(C)C1=O
- IC50 (A549 [1]): 42.6 µM
- IC50 (A549 [3]): > 100 µM

Compound: CC(=O)OC(C)(C)CCC(=O)[C@](C)(O)[C@H]1[C@H](O)C[C@@]2(C)[C@@H]3CC=C4[C@@H](C=CC(=O)C4(C)C)[C@]3(C)C(=O)C[C@]12C
- IC50 (A549 [1]): 77.7 µM
- Ratio IC50 (A549 [2]): 1.1
- IC50 (A549 [3]): 87.8 µM

Compound: CC(=O)O[C@H]1C[C@@H]2C(=CC(=O)[C@@H]3[C@@]2(C)C(=O)C[C@]2(C)[C@@H]([C@@](C)(O)C(=O)CCC(C)(C)OC(C)=O)[C@H](OC(C)=O)C[C@@]32C)C(C)(C)C1=O
- IC50 (A549 [1]): > 100 µM
- IC50 (A549 [3]): > 100 µM

Compound: CC(=O)OC(C)(C)CCC(=O)[C@](C)(O)[C@H]1[C@H](O)C[C@@]2(C)[C@@H]3CC=C4[C@@H](C=C(O)C(=O)C4(C)C)[C@]3(C)C(=O)C[C@]12C
- IC50 (A549 [1]): > 100 µM
- IC50 (A549 [3]): > 100 µM

Compound: CC(=O)OC(C)(C)CCC(=O)[C@](C)(O)[C@H]1[C@H](O)C[C@@]2(C)[C@@H]3CC=C4[C@@H](C[C@H](O)C(=O)C4(C)C)[C@]3(C)C(=O)C[C@]12C [23,24-DIHYDROCUCURBITACIN B]
- IC50 (A549 [1]): 12.1 µM
- Ratio IC50 (A549 [2]): 1.6
- IC50 (A549 [3]): 19.9 µM

Compound: CC(=O)OC(C)(C)/C=C/C(=O)[C@](C)(O)[C@H]1[C@H](O)C[C@@]2(C)[C@@H]3CC=C4[C@H](C[C@H](O)C(=O)C4(C)C)[C@]3(C)C(=O)C[C@]12C [CUCURBITACIN B]
- IC50 (A549 [1]): 0.04 µM
- Ratio IC50 (A549 [2]): 3.3
- IC50 (A549 [3]): 0.13 µM

Compound: COc1cccc2c1C(=O)c1c(O)c3c(c(O)c1C2=O)C[C@@](O)(C(=O)CO)C[C@@H]3O[C@H]1C[C@H](N)[C@H](O)[C@H](C)O1 [DOXORUBICIN]
- IC50 (A549 [1]): 1.18 µM
- Ratio IC50 (A549 [2]): 3.1
- IC50 (A549 [3]): 3.69 µM

Compound: CC(=O)[C@H]1[C@H](O)C[C@@]2(C)[C@@H]3CC=C4[C@@H](C[C@H](O)[C@@H](O)C4(C)C)[C@]3(C)C(=O)C[C@]12C [HEXANORCUCURBITACIN F]
- IC50 (A549 [1]): > 100 µM
- IC50 (A549 [3]): > 100 µM

Compound: CC(=O)O[C@H]1C(=O)[C@@]2(C)[C@H]([C@H](OC(=O)c3ccccc3)[C@]3(O)C[C@H](OC(=O)[C@H](O)[C@@H](NC(=O)c4ccccc4)c4ccccc4)C(C)=C1C3(C)C)[C@]1(OC(C)=O)CO[C@@H]1C[C@@H]2O [PACLITAXEL]
- IC50 (A549 [1]): 0.19 µM
- Ratio IC50 (A549 [2]): 6.1
- IC50 (A549 [3]): 1.16 µM
